Source: ChEMBL document CHEMBL1121880, “Synthesis and antiviral activity of 5-[(cyanomethylene)oxy]-2'-deoxyuridine” (J Med Chem, 1981)
Converted amounts (≈) assume the structure as drawn.

Key:
Format in all cases: functional, cell-based
Details in all cases: Oryctolagus cuniculus
[1] = test system: PRK; experiment: Concentration required to reduce HSV-1(KOS) induced cytopathogenicity by 50% was measured by the addition of [Me-3H]-dThd
[2] = test system: PRK; experiment: Concentration required to reduce HSV-2 induced cytopathogenicity by 50% in primary rabbit kidney (PRK) cells; 10-150
[3] = test system: PRK; experiment: Concentration required to inhibit incorporation of [1,'2'-3H]dUrd into DNA of primary rabbit kidney (PRK) cells by 50%
How it was run: (§1)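 Uninfected primary rabbit kidney cells; IC50 = concentration reducing incorporation of [Me-3H]dThd or [1',2'-3H]dUrd into host cell DNA by 50%.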

[4] = test system: PRK; experiment: Concentration required to reduce TK-HSV-1 (B2006) induced cytopathogenicity by 50% in primary rabbit kidney (PRK) cells
[5] = test system: PRK; experiment: Concentration required to reduce HSV-1(KOS) induced cytopathogenicity by 50% was measured by the addition of [1,'2'-3H]dUrd
How it was run: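 HSV-1 (KOS) cytopathogenicity in PRK cells (100 CCID50 inoculum) with dThd or dUrd, unlabelled, added together with test compound at 100 μg/mL final, the highest level not itself inhibiting virus replication. CPE scored at 100% destruction in untreated infected controls; IC50 = concentration halving cytopathogenicity.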

[6] = test system: PRK; experiment: Concentration required to reduce HSV-1(KOS) induced cytopathogenicity by 50%
How it was run: (§2)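 PRK cell cultures infected with 100 CCID50 HSV-1 (KOS), then given varying compound concentrations right after virus adsorption, without added nucleoside.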

[7] = test system: PRK; experiment: Compound was evaluated for antiviral activity in rabbit kidney cells infected with vaccinia virus
[8] = test system: PRK; experiment: Concentration required to inhibit incorporation of [Me-3H]-dThd into DNA of primary rabbit kidney (PRK) cells by 50%; how it was run: as §1
[9] = test system: PRK; experiment: Concentration required to reduce HSV-1 induced cytopathogenicity by 50% in primary rabbit kidney (PRK) cells; 2-4
[10] = test system: PRK; experiment: Concentration required to reduce HSV-1(KOS) induced cytopathogenicity by 50% was measured; how it was run: as §2
[11] = test system: PRK; experiment: Concentration required to reduce HSV-1 induced cytopathogenicity by 50% in primary rabbit kidney (PRK) cells; 1-1.5
[12] = test system: PRK; experiment: Concentration required to reduce HSV-2 induced cytopathogenicity by 50% in primary rabbit kidney (PRK) cells; 7-40
[13] = test system: PRK; experiment: Concentration required to reduce HSV-1(KOS) induced cytopathogenicity in primary Rabbit by 50%
How it was run: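 Confluent primary rabbit kidney cell cultures inoculated with 100 CCID50 HSV-1 (KOS); varying compound concentrations added immediately after virus adsorption. Cytopathogenicity scored once virus-infected untreated controls reached 100% cell destruction; IC50 = concentration reducing cytopathogenicity by 50%.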

[14] = test system: PRK; experiment: Concentration required to reduce HSV-1(KOS) induced cytopathogenicity primary rabbit kidney by 50% was measured by the addition of [Me-3H]-dThd
[15] = test system: PRK; experiment: Concentration required to reduce HSV-1(KOS) induced cytopathogenicity primary rabbit kidney by 50% was measured by the addition of [1,'2'-3H]dUrd
[16] = test system: PRK; experiment: Concentration required to reduce HSV-2 induced cytopathogenicity by 50% in primary rabbit kidney (PRK) cells; 0.2-0.4
[17] = test system: PRK; experiment: Concentration required to reduce HSV-1 induced cytopathogenicity by 50% in primary rabbit kidney (PRK) cells
[18] = test system: PRK; experiment: Concentration required to reduce HSV-2 induced cytopathogenicity by 50% in primary rabbit kidney (PRK) cells; 2-4
[19] = test system: PRK; experiment: Concentration required to reduce HSV-1 induced cytopathogenicity by 50% in primary rabbit kidney (PRK) cells; 4-10

SMILES	IC50 [1] [µg/mL]	IC50 [3] [µg/mL]	IC50 [4] [µg/mL]	IC50 [5] [µg/mL]	IC50 [7] [µg/mL]	IC50 [8] [µg/mL]	IC50 [10] [µg/mL]	also measured
N#CCOc1cn([C@H]2C[C@H](O)[C@@H](CO)O2)c(=O)[nH]c1=O	> 400	> 400	> 400	> 400	150 (≈ 530 µM)	400 (≈ 1410 µM)	–	IC50 [2]: 10 µg/mL (≈ 35.3 µM); IC50 [6]: 1.5 µg/mL (≈ 5.3 µM); IC50 [9]: 2 µg/mL (≈ 7.06 µM)
C#CCOc1cn([C@H]2C[C@H](O)[C@@H](CO)O2)c(=O)[nH]c1=O	400 (≈ 1420 µM)	100 (≈ 354 µM)	> 200	40 (≈ 142 µM)	20 (≈ 70.9 µM)	200 (≈ 709 µM)	0.7 (≈ 2.48 µM)	IC50 [11]: 1 µg/mL (≈ 3.54 µM); IC50 [12]: 19 µg/mL (≈ 67.3 µM)
N#Cc1cn([C@H]2C[C@H](O)[C@@H](CO)O2)c(=O)[nH]c1=O	–	8 (≈ 31.6 µM)	–	–	–	> 400	–	–
O=c1[nH]c(=O)n([C@H]2C[C@H](O)[C@@H](CO)O2)cc1F [FLOXURIDINE]	–	–	–	–	–	–	–	IC50 [13]: 1 µg/mL (≈ 4.06 µM); IC50 [14]: > 400 µg/mL; IC50 [15]: 10 µg/mL (≈ 40.6 µM)
O=c1[nH]c(=O)n([C@H]2C[C@H](O)[C@@H](CO)O2)cc1I [IDOXURIDINE]	–	0.3 (≈ 0.847 µM)	200 (≈ 565 µM)	–	0.4 (≈ 1.13 µM)	1 (≈ 2.82 µM)	–	IC50 [16]: 0.2 µg/mL (≈ 0.565 µM); IC50 [17]: 0.1 µg/mL (≈ 0.282 µM)
Nc1ncnc2c1ncn2[C@@H]1O[C@H](CO)[C@@H](O)[C@@H]1O [VIDARABINE]	1 (≈ 3.74 µM)	10 (≈ 37.4 µM)	10 (≈ 37.4 µM)	1 (≈ 3.74 µM)	0.4 (≈ 1.5 µM)	20 (≈ 74.8 µM)	4 (≈ 15 µM)	IC50 [18]: 3 µg/mL (≈ 11.2 µM); IC50 [19]: 7 µg/mL (≈ 26.2 µM)
